From PubChem
Hits are enriched below; roughly 1.9% of the tested compounds scored in any of these assays.
MT1-MMP act inh = blockers of MT1-MMP proenzyme processing, primary screen, HT1080 RFP-PRO-GFP cells, GFP/RFP fluorescence; Matrix metalloproteinase-14 (Homo sapiens), P50281; GFP/RFP ratio fluorescence, overnight; percent of plate control window, DMSO zero; GFP/RFP ratio change, % at 20 µM; 0.061% of 360,000 active;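 active = GFP/RFP ratio change of at least 30% with cell ATP level not reduced by more than half and red fluorescence within 50% of control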
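Material: RFP-PRO-GFP reporter HT1080 cells. Dosing: single-point 20 µM compound, 1% DMSO. Controls: DMSO and RFP-L50D-GFP cell wells. Timing: cells overnight before dosing, compound overnight, 37 °C, 5% CO2. Measure: GFP/RFP fluorescence ratio.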
PG9 binder = binders of HIV-1 gp120 antibody PG9, primary screen, biochemical, TR-FRET. HIV-1 gp120 / PG9 antibody interaction. TR-FRET gp120-PG9 antibody binding. inhibition, % at 6.7 µM. 0.43% of 360,000 active. AID 624416, 2012; in the data active = inhibition above about 8.5%
NR1D1 modulator = modulators of Rev-erb alpha DNA binding, primary screen, biochemical, FITC-DNA, fluorescence polarization, uHTS; Rev-erbα–FITC-DNA binding, 90 min; activity, % at 10 µM; 0.79% of 370,000 active;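 active = activity above about 14%, limit read from the data; passing the limit was not always enough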;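 also: 0% = DMSO wells with 35 nM protein and 100% = DMSO wells with 750 nM protein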
Target sequence (P20393 whole entry, looked up): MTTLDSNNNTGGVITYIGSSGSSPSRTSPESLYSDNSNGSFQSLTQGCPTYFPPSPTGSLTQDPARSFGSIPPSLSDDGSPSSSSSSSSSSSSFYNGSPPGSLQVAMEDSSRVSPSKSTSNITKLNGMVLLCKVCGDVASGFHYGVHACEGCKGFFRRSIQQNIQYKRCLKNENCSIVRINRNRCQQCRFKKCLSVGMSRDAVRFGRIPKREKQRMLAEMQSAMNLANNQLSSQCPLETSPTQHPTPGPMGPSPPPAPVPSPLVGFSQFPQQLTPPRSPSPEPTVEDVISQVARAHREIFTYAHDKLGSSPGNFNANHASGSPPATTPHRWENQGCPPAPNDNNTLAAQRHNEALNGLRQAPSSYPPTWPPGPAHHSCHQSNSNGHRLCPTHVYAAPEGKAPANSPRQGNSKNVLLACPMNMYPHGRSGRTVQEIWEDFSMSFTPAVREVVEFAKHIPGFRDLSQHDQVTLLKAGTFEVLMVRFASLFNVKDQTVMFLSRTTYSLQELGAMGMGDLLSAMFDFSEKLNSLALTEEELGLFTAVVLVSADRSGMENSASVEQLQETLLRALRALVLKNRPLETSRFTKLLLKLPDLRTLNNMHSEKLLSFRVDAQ
NR2E3 ag-1 = NR2E3 agonists in two-hybrid cells, primary screen, cell-based, luminescence, CHO-S, Gal4-NCOR/VP16-NR2E3. luciferase. inhibition of corepressor binding, % at 3.98 µM. 0.35% of 360,000 active. AID 602229, 2012;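 active = inhibition above the mean of all tested compounds plus 3 SD, cut at about 70% in these data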;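 also: 0% = DMSO with NR2E3 transfected cells and 100% = cells lacking NR2E3 construct; higher means lower luciferase signal from less NR2E3 corepressor binding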
NR2E3 ag-2 = inhibitors of NR2E3-RetCOR corepressor binding, primary screen, NR2E3 agonist project, biochemical, TR-FRET, GST-NR2E3, biotin-RetCOR; Photoreceptor-specific nuclear receptor (Homo sapiens), Q9Y5X4; 1536-well; inhibition of corepressor binding, % at 4.78 µM; 0.12% of 320,000 active;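 active = percent inhibition above the cutoff of mean plus 3 SD of all tested compounds, set per screening campaign, cut at about 20% in these data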;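 also: 0% = DMSO wells and 100% = biotin wells as full block of FRET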
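Material: NR2E3–RetCOR corepressor complex | Quantity: 1.35 nM GST-tagged NR2E3 final | Schedule: 5 h at 4 °C | Replication: Singlicate compound wells | Reagent: RetCOR corepressor, biotinylated, 7 nM | Controls: Biotin wells as high control, 0.6% DMSO wells as low control | Signal: TR-FRET, Eu(K)-anti-GST donor, streptavidin-D2 acceptor, ex 340, em 617/671 nm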
SKN-1 inh = suppressors of acrylamide-induced Pgst-4::GFP reporter in worms, primary screen, SKN-1 inhibitor project, whole organism, uHTS, GFP/RFP fluorescence ratio, strain VP596; C. elegans VP596 Pgst-4::GFP/RFP ratio, 24 h; inhibition, % at 21.8 µM; 0.49% of 360,000 active;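 active = interference check ratio from 0.5 to 1.5 plus GFP to RFP signal ratio inhibition reaching or exceeding a fixed threshold, cut at about 30% in these data, passing the limit was not always enough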
NR2E3 ag conf = NR2E3 agonist confirmation in cells, cell-based, luminescence, CHO-S two-hybrid | AID 624378, 2012 | CHO-S mammalian two-hybrid NR2E3-NCOR, luciferase luminescence | 51% of 2,300 active | inhibition, % at 3.98 µM | shares compounds with NR2E3 ag-1;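 active = average inhibition above a cutoff equal to the mean inhibition of all tested compounds plus one SD, cut at about 70% in these data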;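 also: 0% = DMSO in NR2E3 cells and 100% = DMSO in cells lacking NR2E3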
GAL4-VP16 luc = GAL4-VP16 reporter modulators, confirmation, counter-screen for NR2E3 agonist project, cell-based, luminescence, CHO-S, high throughput | shares compounds with NR2E3 ag-1 | CHO-S GAL4-VP16 luciferase reporter | inhibition, % at 3.98 µM | 29% of 2,300 active;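 active = mean inhibition above a cutoff equal to the average over all tested compounds plus one standard deviation, cut at about 70% in these data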;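 also: luciferase from a UAS reporter driven by GAL4-VP16 transactivation; 0% = DMSO with VP16-transfected cells and 100% = DMSO with cells lacking VP16; higher means less reporter light so more repression of VP16 activity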
* = called active by the depositor; · = no result shown.

SMILES	MT1-MMP act inh	PG9 binder	NR1D1 modulator	NR2E3 ag-1	NR2E3 ag-2	SKN-1 inh	NR2E3 ag conf	GAL4-VP16 luc
O=C(NCc1ccncc1)c1cccc(S(=O)(=O)N2CCc3ccccc32)c1	-6.8	-0.7	-3.0	53.2	0.0	-0.6	33.7	36.0
O=C(NC(=S)/C(=C1\CCCCCN1)[N+](=O)[O-])c1ccccc1	-2.2	·	·	51.8	·	21.8	23.1	-11.0
FC(F)(F)c1cccc(Sc2cc(C(F)(F)F)nc(-c3ccccn3)n2)c1	-25.9	3.6	-2.3	-2.7	0.3	1.2	·	·
CCOC(=O)C1=C(C(=O)OCC)C2N(Cc3ccc(Br)cc3)c3ccccc3[C@@]23C[C@@H](C(=O)OC)N(S(=O)(=O)c2ccc(C(F)(F)F)cc2)C3=N1 (stereo not given in full)	·	-3.0	-0.2	·	·	·	·	·
COC(=O)c1cc2c(=O)c3ccccc3oc2nc1C	-1.7	1.5	-2.7	-98.8	·	12.6	·	·
Cc1nn(Cc2ccc(Cl)cc2)c(C)c1NC(=O)c1cc(-c2ccc3c(c2)OCO3)on1	-6.2	-2.3	-1.5	57.9	-1.4	6.7	74.5*	51.4
CC1=C(C(=O)NC2CCCc3c2cnn3-c2cccc(C)c2C)OCCO1 (stereo not given)	5.6	0.9	3.5	80.2*	0.8	0.5	73.0*	66.7
Nc1[nH]c(C(=O)c2ccccc2)c(-c2ccccc2C(F)(F)F)c1C(=O)c1c[nH]c2ccccc12	·	-0.9	-2.3	·	·	·	·	·
CC1CCc2nc(NC(=O)CSc3nc4ccccc4o3)sc2C1 (stereo not given)	-0.2	0.7	-3.1	84.4*	0.7	-3.3	61.7	56.9
Oc1ccccc1C=NNC(=S)NC1CC2C=CC1C2 (stereo not given)	4.2	-0.8	3.4	57.3	·	9.3	-90.2	-98.0
CCCCCCCCCC[n+]1cccc2c3ccccc3ccc21	-15.4	-0.1	-6.9	95.7*	·	-4.4	99.6*	93.6*
CCOc1ccc(C)cc1-n1nc2ccccc2n1	3.5	1.6	1.2	-25.5	1.4	1.9	·	·
Cc1cccc(-n2ncc3c2CCCC3NC(=O)c2ccncc2)c1C (stereo not given)	10.1	2.0	4.3	83.0*	·	12.1	85.1*	76.8*
COc1ccc(S(=O)(=O)Nc2cc(OC)c(NC(=O)c3ccco3)cc2OC)cc1	1.3	-1.8	-5.8	-8.1	0.5	15.9	·	·
COc1ccc(CCNC(=O)CSc2ncc(C(=O)Nc3ccccc3)c(=O)n2C)cc1	-0.9	-1.1	12.3	23.9	-1.5	15.6	·	·
Cc1c(C#N)c2ncn(CCCN(C)C)c(=O)c2n1-c1ccccc1	-8.1	0.3	1.5	89.5*	1.6	-5.0	-9.0	-10.4
CC(C)(C)c1ccc(/C=N/Nc2ccc(C(=O)O)cc2)cc1	1.5	-2.9	-5.3	50.2	-0.3	7.7	64.5	-33.2
c1ccc(Cn2ccc3ccc(-c4ccc5ccn(Cc6ccc7ccccc7c6)c5c4)cc32)cc1	·	·	2.8	·	·	·	·	·
COc1ccc(C(=O)NC2CCCc3c2cnn3-c2cccc(C)c2C)o1 (stereo not given)	-1.7	-2.4	-4.1	65.2	1.5	-0.6	31.9	30.1
